Data on 20 compounds can be found in ChEMBL document CHEMBL4622840, “Microbial transformation of glycyrrhetinic acid derivatives by Bacillus subtilis ATCC 6633 and Bacillus megaterium CGMCC 1.1741” (Bioorg Med Chem, 2020).

The pIC50 is the negative decadic logarithm of the IC50, by convention in mol/L.

One data set relates to RAW264.7. Kind of data set: Antiinflammatory activity in mouse RAW264.7 cells assessed as inhibition of NO production preincubated for 1 hr followed by LPS stimulation measured after 24 hrs by Griess reagent based assay. The conditions noted are these: for IC50: raw264.7; for pIC50: Mus musculus, RAW264.7, read-out: IC50. It is filed as functional, cell-based. The method, boiled down:
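RAW 264.7 macrophages kept at 37 °C under 5% CO2. Cells were exposed to compound for 1 h, then stimulated with LPS at 1.0 μg/mL. After 24 h, nitrite/NO in the medium was read with Griess reagent.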
(In general: Griess reagent forms a coloured azo dye with nitrite.)

The nature of data set [1]: Cytotoxicity against mouse RAW264.7 cells assessed as cell viability. On the set-up: concentration or dose not given beside the values. Format: cell-based. The conditions noted are these: read-out: Activity.

pIC50: −log10 of the molar value.

Consider `CC1(C)CC[C@]2(C(=O)O)CC[C@]3(C)C(=CC(=O)[C@@H]4[C@@]5(C)CC[C@H](O)C(C)(C)[C@@H]5CC[C@]43C)[C@@H]2C1`, for which the IC50 result in the data set with RAW264.7 was “Not Active”. The viability in data set [1] was determined as 111%.

As for `CC1(C)[C@@H](O)CC[C@]2(C)[C@H]3C(=O)C=C4[C@@H]5C[C@@](C)(CO)CC[C@]5(C)CC[C@@]4(C)[C@]3(C)CC[C@@H]12`, the pIC50 with RAW264.7 is 4.30. Moreover, the viability in data set [1] was 56.6%.

On to `CC1(C)[C@@H](O)CC[C@]2(C)[C@H]3CC=C4[C@@H]5C[C@@](C)(CO)CC[C@]5(C)CC[C@@]4(C)[C@]3(C)CC[C@@H]12`, for which, in the data set on RAW264.7, the pIC50 was 4.32. For the same compound, the viability in data set [1] is 102%.

`CC1(C)C(=O)CC[C@]2(C)[C@H]3CC=C4[C@@H]5C[C@@](C)(CO)CC[C@]5(C)CC[C@@]4(C)[C@]3(C)CC[C@@H]12`: the pIC50 with RAW264.7 was 4.42. Besides, the viability in data set [1] is 110%.

`CC1(C)CC[C@]2(C(=O)O[C@@H]3O[C@H](CO)[C@@H](O)[C@H](O)[C@H]3O)CC[C@]3(C)C(=CC(=O)[C@@H]4[C@@]5(C)CC[C@H](O)C(C)(C)[C@@H]5CC[C@]43C)[C@@H]2C1`: in the data set on RAW264.7, the pIC50 is 4.96. Further, the viability in data set [1] was found to be 82.7%.

As for `CC1(C)[C@@H](O)CC[C@]2(C)[C@H]3CC=C4[C@@H]5C[C@@](C)(CO)CC[C@]5(C)C[C@H](O)[C@@]4(CO)[C@]3(C)[C@@H](O)C[C@@H]12`, in the data set on RAW264.7, the pIC50 was 7.15. In addition, the viability in data set [1] turned out to be 107%.

`CC1(C)[C@@H](O[C@@H]2O[C@H](CO)[C@@H](O)[C@H](O)[C@H]2O)CC[C@]2(C)[C@H]3C(=O)C=C4[C@@H]5C[C@@](C)(C=O)CC[C@]5(C)CC[C@@]4(C)[C@]3(C)CC[C@@H]12`: in the data set with RAW264.7, the IC50 result was “Not Active”. In data set [1], the viability was 7.33%.

In the case of `CC1(C)[C@@H](O[C@@H]2O[C@H](CO)[C@@H](O)[C@H](O)[C@H]2O)CC[C@]2(C)[C@H]3C(=O)C=C4[C@@H]5C[C@@](C)(C(=O)O[C@@H]6O[C@H](CO)[C@@H](O)[C@H](O)[C@H]6O)CC[C@]5(C)CC[C@@]4(C)[C@]3(C)CC[C@@H]12`, in the data set on RAW264.7, the IC50 result is “Not Active”. Moreover, the viability in data set [1] amounted to 121%.

For the compound `CC1(C)[C@@H](O)CC[C@]2(C)[C@H]3[C@H](O)C=C4[C@@H]5C[C@@](C)(CO)CC[C@]5(C)C[C@H](O)[C@@]4(C)[C@]3(C)[C@@H](O)C[C@@H]12`, the IC50 entry with RAW264.7 is given as “Not Active”. The viability in data set [1] was determined as 112%.

Consider `CC1(C)[C@@H](O)CC[C@]2(C)C3[C@H](O)C=C4[C@@H]5C[C@@](C)(CO)CC[C@]5(C)CC[C@@]4(C=O)[C@]3(C)[C@@H](O)C[C@@H]12` (stereo not given in full), for which the IC50 entry in the data set on RAW264.7 is listed as “Not Active”. Further, in data set [1], the viability came out at 130%.

Turning to `CC1(C)[C@@H](O)CC[C@]2(C)[C@H]3C(=O)C=C4[C@@H]5C[C@@](C)(C(=O)O[C@@H]6O[C@H](CO)[C@@H](O)[C@H](O)[C@H]6O)CC[C@]5(C)CC[C@@]4(C)[C@]3(C)CC[C@@H]12`, the IC50 result in the data set with RAW264.7 was “Not Active”. For the same compound, the viability in data set [1] amounted to 94.8%.

For the compound `CC1(C)[C@@H](O[C@@H]2O[C@H](CO)[C@@H](O)[C@H](O)[C@H]2O)CC[C@]2(C)[C@H]3C(=O)C=C4[C@@H]5C[C@@](C)(CO)CC[C@]5(C)CC[C@@]4(C)[C@]3(C)CC[C@@H]12`, the IC50 result in the data set with RAW264.7 is on record as “Not Active”. Also, the viability in data set [1] was 1.22%.

For the compound `CC1(C)[C@@H](O)CC[C@]2(C)C3=CC=C4[C@@H]5C[C@@](C)(CO)CC[C@]5(C)C[C@H](O)[C@@]4(CO)[C@]3(C)[C@@H](O)C[C@@H]12`, the negative-log IC50 (pIC50) with RAW264.7 is 4.16. Moreover, the viability in data set [1] is 130%.

Regarding `CC1(C)[C@@H](O)CC[C@]2(C)[C@H]3C(=O)C=C4[C@@H]5C[C@@](C)(C=O)CC[C@]5(C)CC[C@@]4(C)[C@]3(C)CC[C@@H]12`, the pIC50 in the data set on RAW264.7 is 4.33. Also, the viability in data set [1] was 89.6%.

`CC1(C)[C@@H](O)CC[C@]2(C)[C@H]3CC=C4[C@@H]5[C@H](O)[C@@](C)(CO)CC[C@]5(C)C[C@H](O)[C@@]4(C)[C@]3(C)[C@@H](O)C[C@@H]12`: the pIC50 with RAW264.7 was 6.19. Further, the viability in data set [1] was 125%.

Regarding `CC1(C)[C@@H](O)CC[C@]2(C)[C@H]3CC=C4[C@@H]5C[C@@](C)(C(=O)O)CC[C@]5(C)CC[C@@]4(CO)[C@]3(C)[C@@H](O)C[C@@H]12`, the IC50 result in the data set on RAW264.7 is “Not Active”. Moreover, the viability in data set [1] was 114%.

Regarding `CC1(C)[C@@H](O)CC[C@]2(C)[C@H]3CC=C4[C@@H]5C[C@@](C)(CO)CC[C@]5(C)C[C@H](O)[C@@]4(C)[C@]3(C)[C@@H](O)C[C@@H]12`, the IC50 result in the data set with RAW264.7 is reported as “Not Active”. In addition, the viability in data set [1] was 120%.

As to `CC1(C)[C@@H](O)CC[C@]2(C)[C@H]3CC=C4[C@@H]5C[C@@](C)(C(=O)O)CC[C@]5(C)CC[C@@]4(C)[C@]3(C)CC[C@@H]12`, the negative logarithm of the IC50 (pIC50) in the data set on RAW264.7 was 4.59. The viability in data set [1] was determined as 83.4%.

`CC1(C)[C@@H](O)CC[C@]2(C)[C@H]3C(=O)C=C4[C@@H]5C[C@@](C)(C(=O)O)CC[C@]5(C)CC[C@@]4(C)[C@]3(C)CC[C@@H]12` [ENOXOLONE]: the IC50 entry in the data set on RAW264.7 is reported as “Not Active”. Also, the viability in data set [1] was 4.04%.

Consider `O=c1c(O)c(-c2ccc(O)c(O)c2)oc2cc(O)cc(O)c12` [QUERCETIN], for which the pIC50 with RAW264.7 was 5.34. In addition, the viability in data set [1] is 106%.
